Assay: Toxicity liver stage against HepG2, at 10uM
Type: cell-based
Set-up: test concentration 10 uM, cell line HepG2-A16-CD81EGFP
Conditions: human, HepG2-A16-CD81EGFP cells; read-out: INHIBITION
How it was run: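 Uninfected HepG2-A16-CD81EGFP cells, 3 × 10^3 per well, 1536-well, plated on prespotted compound at 10 μM final, parasite-free screening media added to match infected plates; puromycin 10 μM positive, DMSO 0.5% negative; run in parallel with 48 h PbLuc assay at 37 °C, 5% CO2; viability by CellTiter-Glo luminescence, normalized to controls.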

SMILES	cytotoxicity at 10 µM
CC(C)(O)c1cc(CC2(NCc3ccccc3Cl)COC2)no1	2.63%
CCN(CC)C1(Cc2cc(COC)on2)COC1	-2.45%
Cc1nc(-c2ccc(S(=O)(=O)N3CCCCC3)cc2)co1	-2.5%
CCCC(O)CN1CCC(=O)N(CCOC)Cc2ccccc21 (stereo not given)	3.23%
Nc1cccnc1N1CCC(c2ccccc2)CC1	-5.2%
COC(=O)CCn1ccc(=O)c2cc(F)ccc21	0.409%
O=C(CC1NC(N2CCc3ccccc32)=NC1=O)Nc1ccccc1 (stereo not given)	-1.3%
O=S(=O)(NCCNc1cc(-n2cccc2)ncn1)c1cccs1	-0.582%
Cc1cc(C(=O)N2CC[C@@H]3CN(CCC(C)C)S(=O)(=O)[C@@H]3CC2)no1	1.58%
CC(C)CCN1C2(CCN(C(=O)C3(C)CC3)C2)c2ccccc2S1(=O)=O (stereo not given)	-7.42%
COCCNC(=O)c1cc2c(s1)CCN2S(C)(=O)=O	-5.05%
O=C(NCC1CC1)C1=NOC2(CCN(Cc3ccc4c(c3)OCO4)C2)C1 (stereo not given)	-12.1%
CN1C(=O)C(c2cccnc2)CC12CCN(C(=O)c1cccn1C)CC2 (stereo not given)	-16.4%
CC(=O)Nc1ncc(S(=O)(=O)Nc2ccc(F)cc2F)s1	11.1%
O=C(NCc1ccccc1)c1nnc2ccc(N3CCOCC3)cc2n1	11.2%
CNC(=O)CCc1cc(C2CCCN2S(C)(=O)=O)nc(C)n1 (stereo not given)	-0.0612%
CCCn1cc(CN2CCOCC2c2[nH]ncc2C)cn1 (stereo not given)	0.325%
Cc1ccccc1S(=O)(=O)N[C@@H]1CC[C@@H](N2CCNC(=O)C2)[C@@H]1O	4.29%
CCC1CCCCN1C(=O)Cn1nc(-c2ccc(C)s2)cc(N)c1=O (stereo not given)	2.64%
CCN(CC)c1ncc2c(O)nc(C3CCNCC3)cc2n1	14.7%
COc1ccccc1NC(=O)C1(c2ccccc2)CCOCC1	7.59%
COCC(=O)N1CCN(C)C(=O)C(Cc2ccc(-c3cccs3)cc2)C1 (stereo not given)	1.74%

SMILES	cytotoxicity at 10 µM
CC(=O)N1Cc2ccccc2OC2(CCN(C(=O)C3CCOC3)CC2)C1 (stereo not given)	0.146%
O=C(Cc1cccc(O)c1)N1CCCC(O)(CN2CCOCC2)CC1 (stereo not given)	-3.28%
CNC(=O)c1cn[nH]c1C1CCN(Cc2cccc(C)c2OC)C1 (stereo not given)	-23.6%
Cc1ccnc(C2(C)CCCN2C(=O)c2cnccn2)n1 (stereo not given)	-34%
Cc1cc(C2CCCCCN2Cc2cn(C)nc2C)no1 (stereo not given)	-20.4%
Nc1cc(-c2cccs2)nn(CC(=O)NCC2CCCCC2)c1=O	-3.09%
Fc1ccc(CN2CCCC(c3nccnc3-n3ccnc3)C2)cc1 (stereo not given)	-20.4%
Cn1cccc1CN1CCc2c(nc(-c3ccccn3)[nH]c2=O)C1	-10%
CN(Cc1nnc(C2CC2)o1)Cc1ccccc1-c1ccccc1	4.59%
CC(C)(C)c1cc(NC(=O)CN(Cc2ccco2)Cc2cccs2)on1	11.2%
Cc1noc(CNC(=O)NCC2(C)CCCc3ccccc32)n1 (stereo not given)	-1.17%
Cc1cc(C)n(CCCNC(=O)C2CCCO2)n1 (stereo not given)	-11.5%
CCOc1cc(CNC(=O)CNC(=O)CC2CCCCC2)ccn1	6.81%
CCC(C)N(C)C(=O)Nc1ccc(N2CCSCC2)cc1C (stereo not given)	-12.5%
Cc1sc(-c2ccco2)nc1C(=O)N(CC1CCOC1)C1CC1 (stereo not given)	0.714%
Cc1nc(-c2ccco2)ccc1C(=O)NCCC(=O)N1CCCCC1	-1.33%
CC(C)c1cnc(CN2CCCC(c3ccn[nH]3)C2)o1 (stereo not given)	-4.01%
O=C(NCCCN1CCC(OC2CCCCC2)CC1)C1CCCC1	2.24%
CS(=O)(=O)CCSC1CCN(c2ccccc2F)C1=O (stereo not given)	-7.68%
O=C(C1SCCc2sccc21)N1CC(O)C1 (stereo not given)	9.22%
c1nc(N2CCCCC2Cn2cncn2)c2sccc2n1 (stereo not given)	9.43%
COCCn1cc(C(=O)N2CCCC2c2cnn(C)c2)ccc1=O (stereo not given)	5.92%

SMILES	cytotoxicity at 10 µM
Cc1cc(NS(=O)(=O)c2cccs2)ccc1-n1cccc1C(=O)O	-2.68%
CCCN(C)C(=O)c1cc(Br)cc(S(=O)(=O)N2CCOCC2)c1F	6.83%
CC(C)OC(=O)CCNC(=O)Nc1cccc2ncccc12	1.03%
N#Cc1c(Cl)nsc1N1CCN(CC2CCCCC2)CC1	-8.67%
CCCOc1ccc(Cl)cc1C(=O)N1CCC(n2cncn2)CC1	2.93%
COc1ccccc1N1CCC(CNS(=O)(=O)c2cccs2)C1 (stereo not given)	5.66%
CC1CN(C)CCN1C(=O)Nc1nc(-c2ccc[nH]2)cs1 (stereo not given)	-1.94%
CCC(O)CN1CCN(C(=O)Cc2c(C)nc(C)[nH]c2=O)CC1 (stereo not given)	-19.3%
COc1ccc(-c2nc(C3(NC(=O)OC(C)(C)C)CCC3)no2)cn1	12.5%
c1ccc(C2CN(CCc3ccncc3)CCO2)cc1 (stereo not given)	-8.85%
Cc1c(C(C)NC(=O)Nc2ccc(F)c(F)c2)cnn1C (stereo not given)	-46.8%
CCC(O)CN1CCN(C(=O)c2ccnc(N(C)C)c2)CC1 (stereo not given)	-7.87%
CC(=O)N1CC[C@@H]2O[C@@H](COCc3csc(C)n3)CC[C@@H]21	-71.7%
Cc1noc([C@H]2C[C@H]3OCC[C@H]3N(Cc3ccncc3)C2)n1	-74.7%
CNC(=O)[C@@]12CCO[C@@H]1CCN(S(=O)(=O)c1ccccc1C)C2	-72.8%
CC(=O)N1CCC2(CCN(C(=O)c3ccc(F)c(C(F)(F)F)c3)CC2)C1	-80.4%
c1cnc(OCc2nnc3n2CCN(CC2CCOCC2)C3)nc1	4.95%
Cc1ccc(N2CCC3(CCN(C(=O)c4ccsc4)CC3)C2)nn1	4%
CNC(=O)CC1CC2(CCN(S(C)(=O)=O)CC2)c2ccccc21 (stereo not given)	5.75%
CCn1ccnc1C1CCN(C(=O)C(O)c2ccc(Cl)cc2)CC1 (stereo not given)	-0.65%
CNCC(=O)N1CCCC1c1nc(C(C)C)no1 (stereo not given)	0.983%
CCN(CCN1CCCCCC1)C(=O)COc1cccnc1	12.6%

SMILES	cytotoxicity at 10 µM
CCCN1CCC(CC(=O)N(C)C(C)c2cncs2)CC1 (stereo not given)	2.62%
CCCc1cc(C(=O)N(Cc2cccnc2)Cc2cccnc2)[nH]n1	-5.79%
CC1(C)CC(CN2CCC3(CCC(=O)N(C4CCC4)C3)CC2)CCO1 (stereo not given)	0.986%
Cc1cccnc1CNC(=O)CC1C(=O)NCCN1CC(C)(C)C (stereo not given)	5.48%
CN(C)C(C(=O)NCC1(N(C)C)CCOCC1)c1ccccc1F (stereo not given)	2.2%
CCn1nc(C)cc1C(=O)NCc1nc(C)cc(C)n1	-0.745%
Cc1ncc(C(=O)N2CCCCC2c2nc3cc(F)ccc3[nH]2)c(O)n1 (stereo not given)	-0.305%
Cn1ccnc1C1CCCN(C(=O)c2ccc3nccnc3c2)C1 (stereo not given)	19.7%
Cc1noc(C2CCCCN2C(=O)C2CCN(C(C)C)CC2)n1 (stereo not given)	-4.62%
Cc1nc(CN2CCN(C(=O)C(c3ccccc3C)N(C)C)CC2)no1 (stereo not given)	1.06%
O=C1NCC2(CCCN(C(=O)c3c[nH]nc3-c3cccs3)C2)O1 (stereo not given)	8.32%
O=C(CCCN1CCCCC1)NC(C(=O)O)c1ccc(Cl)cc1 (stereo not given)	-2.33%
CCn1ncc(C(=O)N2CCCN(CCCc3ccccc3)CC2)c1C	-2.62%
O=C1OCCN1CCNC(=O)C1(N2CCCCC2)Cc2ccccc2C1	-6.77%
CC(C)n1cnnc1CN(C)CC1CCOC1 (stereo not given)	11.3%
CCCc1cc(C(=O)N2C[C@H]3CC=C(C)C[C@H]3C2)ccn1	0.782%
CN(C(=O)CSc1ccccn1)C1CCCN(CCc2ccccc2)C1 (stereo not given)	-4.46%
Cc1nccnc1-n1c(COCC(=O)O)nc2c(C)cccc21	-6.29%
CCCN1CCN(Cc2cc3cc(OCC)ccc3[nH]c2=O)CC1	-9.91%
COCc1ccc(C(=O)N2CCCN(c3ccc(F)cc3)CC2)s1	-8.92%
Cc1oc(-c2ccc(F)cc2)nc1CN1CCOCS1(=O)=O	4.57%
CNC(=O)c1cccc(CNC(=O)C2CC(=O)N(CCN(C)C)C2)c1 (stereo not given)	1.01%

SMILES	cytotoxicity at 10 µM
O=C(Nc1ccc(CCN2CCOCC2)cc1)C1CC1	-10.9%
Cn1cc(NC(=O)N2CCC2c2ccccc2)ccc1=O (stereo not given)	-9.57%
Cc1ccc(OCC(=O)NS(=O)(=O)c2c(C)noc2C)cc1C	-1.96%
Cc1cc(C)c(CNC(=O)N(C)CC2CCCCO2)c(=O)[nH]1 (stereo not given)	-8.93%
COC1CCN(C(=O)Cc2csc(-c3ncccn3)n2)CC1	-12.6%
COc1cccc(C2CCCN2Cc2nc3c(cnn3C)c(=O)[nH]2)c1 (stereo not given)	-4.35%
COc1c(C)cnc(CN2CCCCC2Cn2nc(C)nc2C)c1C (stereo not given)	-0.627%
CNC(=O)CS(=O)(=O)Cc1cc(Cl)c2c(c1)OCCCO2	-5.61%
Cc1ccc(-c2cc(C3CCNCC3)nc(C)n2)cc1	9.63%
CN(C)c1ncc(-c2ccc(C(N)=O)cc2)c(C2CCNC2)n1 (stereo not given)	-0.892%
CCn1ccc2ccnc(CC3CN(C(=O)Cn4ccnc4C)C3)c21	-5.87%
Cc1nc(CN2CCc3ncnc(-c4ccccc4)c3CC2)cs1	-81.1%
CN(C)CCN1CCOCC12CCN(C(=O)C1CC1)CC2	-7.45%
CC(=O)N1CC(=O)N(c2ccccc2)CC12CCN(Cc1cccs1)C2 (stereo not given)	-11.1%
c1cc2c(cc1CN1CC[C@H]3[C@H]1CCN3CC1CC1)OCO2	1.67%
CN(C)C[C@]12COC[C@H]1CN(C(=O)CCc1ccccc1)C2	-1.89%
O=C(NC[C@]12COC[C@H]1CN(Cc1ccncc1)C2)c1ccno1	-72.1%
Cn1cccc1C(=O)N1C[C@H]2CN(Cc3cccc(F)c3)C[C@H]2C1	-1.1%
O=C(NCC1CC1)C1CCC2(CCN(C(=O)c3cccnc3)CC2)O1 (stereo not given)	3.59%
CC[C@@H]1N(Cc2ccco2)CCC[C@]12CCC(=O)N2C	-0.00736%
Cc1ccc(CN2CCc3[nH]nc(C(=O)N(C)C)c3C2)o1	0.081%
Cc1cc(CN2CC[C@H]3OCC[C@@]3(C(=O)NC(C)C)C2)no1	5.86%

— ChEMBL document CHEMBL4513216, “Probing the Open Global Health Chemical Diversity Library for Multistage-Active Starting Points for Next-Generation Antimalarials” (ACS Infect Dis, 2020)
